The target in test [1] is Interferon-induced, double-stranded RNA-activated protein kinase (Homo sapiens) (UniProt P19525). Description: Inhibition of PRKR (unknown origin) assessed as residual activity at 100 nM by KINOMEscan analysis relative to control.
Test [2] deals with T1, Serine/threonine-protein kinase Sgk1 (Homo sapiens) (UniProt O00141).
T1 sequence (whole entry): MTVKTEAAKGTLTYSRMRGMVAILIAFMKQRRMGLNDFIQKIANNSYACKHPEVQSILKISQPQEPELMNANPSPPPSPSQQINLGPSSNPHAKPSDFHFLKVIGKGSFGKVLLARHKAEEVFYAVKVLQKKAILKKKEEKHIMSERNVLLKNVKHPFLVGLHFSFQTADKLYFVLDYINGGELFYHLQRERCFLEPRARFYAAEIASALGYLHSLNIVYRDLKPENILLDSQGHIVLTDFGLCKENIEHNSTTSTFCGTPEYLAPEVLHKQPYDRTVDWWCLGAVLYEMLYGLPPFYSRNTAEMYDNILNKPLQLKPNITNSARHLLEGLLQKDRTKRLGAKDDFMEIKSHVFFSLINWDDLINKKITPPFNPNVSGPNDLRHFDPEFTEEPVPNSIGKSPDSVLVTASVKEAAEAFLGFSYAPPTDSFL
The test is described as follows: Inhibition of SGK (unknown origin) assessed as residual activity at 100 nM by KINOMEscan analysis relative to control.

In test [3] the test system is Epidermal growth factor receptor (Homo sapiens), P00533 [UNDEFINED MUTATION]. The test is described as follows: Inhibition of EGFR S752-I759del mutant (unknown origin) assessed as residual activity at 100 nM by KINOMEscan analysis relative to control.
Test [4] concerns the target Serine/threonine-protein kinase VRK2 (Homo sapiens) (UniProt Q86Y07). The test is described as follows: Inhibition of VRK2 (unknown origin) assessed as residual activity at 100 nM by KINOMEscan analysis relative to control.
Test [5] concerns the target T2, Serine/threonine-protein kinase DCLK1 (Homo sapiens) (UniProt O15075).
T2 sequence (whole entry): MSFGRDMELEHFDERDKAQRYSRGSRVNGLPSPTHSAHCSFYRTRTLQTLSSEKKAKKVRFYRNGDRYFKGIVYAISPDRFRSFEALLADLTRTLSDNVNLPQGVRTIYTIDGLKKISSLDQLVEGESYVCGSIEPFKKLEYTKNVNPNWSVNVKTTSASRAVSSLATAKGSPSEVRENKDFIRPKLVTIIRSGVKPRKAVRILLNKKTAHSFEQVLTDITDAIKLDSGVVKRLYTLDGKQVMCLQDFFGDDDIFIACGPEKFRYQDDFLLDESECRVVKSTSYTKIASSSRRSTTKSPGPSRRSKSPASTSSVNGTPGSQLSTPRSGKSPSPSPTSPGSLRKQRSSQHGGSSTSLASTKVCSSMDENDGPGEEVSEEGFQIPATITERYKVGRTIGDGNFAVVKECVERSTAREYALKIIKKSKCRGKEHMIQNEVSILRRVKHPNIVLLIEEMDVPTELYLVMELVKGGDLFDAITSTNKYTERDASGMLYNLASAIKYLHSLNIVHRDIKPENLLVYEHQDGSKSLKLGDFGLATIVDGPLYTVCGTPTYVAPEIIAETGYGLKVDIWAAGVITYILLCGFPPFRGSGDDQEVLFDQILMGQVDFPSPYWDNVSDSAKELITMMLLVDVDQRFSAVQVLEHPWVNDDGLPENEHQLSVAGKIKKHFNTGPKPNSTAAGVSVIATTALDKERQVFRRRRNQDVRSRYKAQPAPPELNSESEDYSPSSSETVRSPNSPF
The test is described as follows: Inhibition of DCAMKL1 (unknown origin) assessed as residual activity at 100 nM by KINOMEscan analysis relative to control.

Test [6] has as its target Mitogen-activated protein kinase kinase kinase kinase 5 (Homo sapiens) (UniProt Q9Y4K4). Description: Inhibition of MAP4K5 (unknown origin) assessed as residual activity at 100 nM by KINOMEscan analysis relative to control.
The subject of test [7] is Phosphatidylinositol 4,5-bisphosphate 3-kinase catalytic subunit alpha isoform (Homo sapiens), P42336 [E545A]. Description: Inhibition of PIK3CA E545A mutant (unknown origin) assessed as residual activity at 100 nM by KINOMEscan analysis relative to control.
The subject of test [8] is Phosphatidylinositol 4,5-bisphosphate 3-kinase catalytic subunit alpha isoform (Homo sapiens), P42336 [H1047L]. The test is described as follows: Inhibition of PIK3CA H1047L mutant (unknown origin) assessed as residual activity at 100 nM by KINOMEscan analysis relative to control.
In a further test the test system is Calu-1. Description: Effect on total ERK level in human Calu-1 cells incubated for 24 hrs by HTRF analysis. In kind it is functional, cell-based. Summed up:
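Calu-1 cells carry two KRAS G12C alleles and were sourced from CLS. Total and pERK levels were both analyzed after compound treatment.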

The source made the active and inactive calls. The calls are words filed in the database; no cut-off is given here.

Mitogen-activated protein kinase kinase kinase kinase 5 (Homo sapiens), sequence (Q9Y4K4 whole entry, looked up, canonical isoform): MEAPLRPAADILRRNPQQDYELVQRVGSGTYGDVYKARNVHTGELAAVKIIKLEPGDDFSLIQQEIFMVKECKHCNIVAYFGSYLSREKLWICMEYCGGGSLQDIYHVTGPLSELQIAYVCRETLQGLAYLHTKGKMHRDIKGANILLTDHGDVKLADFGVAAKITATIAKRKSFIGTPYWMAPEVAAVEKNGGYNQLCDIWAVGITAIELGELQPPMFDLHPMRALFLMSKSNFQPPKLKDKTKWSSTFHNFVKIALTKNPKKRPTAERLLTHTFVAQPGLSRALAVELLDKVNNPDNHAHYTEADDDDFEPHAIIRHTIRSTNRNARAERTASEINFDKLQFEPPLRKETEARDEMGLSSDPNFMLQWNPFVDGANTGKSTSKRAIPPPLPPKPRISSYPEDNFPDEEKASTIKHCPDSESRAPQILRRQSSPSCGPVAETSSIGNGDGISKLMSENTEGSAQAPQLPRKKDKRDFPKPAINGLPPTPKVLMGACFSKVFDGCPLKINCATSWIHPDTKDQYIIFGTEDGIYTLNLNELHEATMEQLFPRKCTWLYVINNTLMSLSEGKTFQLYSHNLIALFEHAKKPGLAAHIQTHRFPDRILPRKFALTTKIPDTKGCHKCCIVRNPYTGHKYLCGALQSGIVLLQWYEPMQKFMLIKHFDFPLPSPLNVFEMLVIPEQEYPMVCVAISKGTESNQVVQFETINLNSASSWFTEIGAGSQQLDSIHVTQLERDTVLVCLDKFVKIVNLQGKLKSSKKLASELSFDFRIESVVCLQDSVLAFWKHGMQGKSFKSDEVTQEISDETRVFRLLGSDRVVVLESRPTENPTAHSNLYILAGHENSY
Interferon-induced, double-stranded RNA-activated protein kinase (Homo sapiens), sequence (P19525 whole entry): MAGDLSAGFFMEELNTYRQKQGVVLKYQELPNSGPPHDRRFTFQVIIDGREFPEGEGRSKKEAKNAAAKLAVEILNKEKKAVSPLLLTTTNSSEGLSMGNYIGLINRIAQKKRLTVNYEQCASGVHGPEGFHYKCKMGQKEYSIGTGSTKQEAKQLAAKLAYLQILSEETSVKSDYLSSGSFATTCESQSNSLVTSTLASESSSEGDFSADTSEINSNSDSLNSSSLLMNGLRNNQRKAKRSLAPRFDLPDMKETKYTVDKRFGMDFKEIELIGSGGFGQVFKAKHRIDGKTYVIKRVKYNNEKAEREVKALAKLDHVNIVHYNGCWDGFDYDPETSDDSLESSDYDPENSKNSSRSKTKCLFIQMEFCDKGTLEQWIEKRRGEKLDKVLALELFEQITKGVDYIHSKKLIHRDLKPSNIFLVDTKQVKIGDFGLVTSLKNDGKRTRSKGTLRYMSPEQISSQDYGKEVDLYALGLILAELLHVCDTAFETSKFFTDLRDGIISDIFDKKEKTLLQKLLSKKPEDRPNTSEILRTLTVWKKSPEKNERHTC
Phosphatidylinositol 4,5-bisphosphate 3-kinase catalytic subunit alpha isoform (Homo sapiens), P42336 [E545A], sequence (P42336 whole entry E545A, canonical isoform): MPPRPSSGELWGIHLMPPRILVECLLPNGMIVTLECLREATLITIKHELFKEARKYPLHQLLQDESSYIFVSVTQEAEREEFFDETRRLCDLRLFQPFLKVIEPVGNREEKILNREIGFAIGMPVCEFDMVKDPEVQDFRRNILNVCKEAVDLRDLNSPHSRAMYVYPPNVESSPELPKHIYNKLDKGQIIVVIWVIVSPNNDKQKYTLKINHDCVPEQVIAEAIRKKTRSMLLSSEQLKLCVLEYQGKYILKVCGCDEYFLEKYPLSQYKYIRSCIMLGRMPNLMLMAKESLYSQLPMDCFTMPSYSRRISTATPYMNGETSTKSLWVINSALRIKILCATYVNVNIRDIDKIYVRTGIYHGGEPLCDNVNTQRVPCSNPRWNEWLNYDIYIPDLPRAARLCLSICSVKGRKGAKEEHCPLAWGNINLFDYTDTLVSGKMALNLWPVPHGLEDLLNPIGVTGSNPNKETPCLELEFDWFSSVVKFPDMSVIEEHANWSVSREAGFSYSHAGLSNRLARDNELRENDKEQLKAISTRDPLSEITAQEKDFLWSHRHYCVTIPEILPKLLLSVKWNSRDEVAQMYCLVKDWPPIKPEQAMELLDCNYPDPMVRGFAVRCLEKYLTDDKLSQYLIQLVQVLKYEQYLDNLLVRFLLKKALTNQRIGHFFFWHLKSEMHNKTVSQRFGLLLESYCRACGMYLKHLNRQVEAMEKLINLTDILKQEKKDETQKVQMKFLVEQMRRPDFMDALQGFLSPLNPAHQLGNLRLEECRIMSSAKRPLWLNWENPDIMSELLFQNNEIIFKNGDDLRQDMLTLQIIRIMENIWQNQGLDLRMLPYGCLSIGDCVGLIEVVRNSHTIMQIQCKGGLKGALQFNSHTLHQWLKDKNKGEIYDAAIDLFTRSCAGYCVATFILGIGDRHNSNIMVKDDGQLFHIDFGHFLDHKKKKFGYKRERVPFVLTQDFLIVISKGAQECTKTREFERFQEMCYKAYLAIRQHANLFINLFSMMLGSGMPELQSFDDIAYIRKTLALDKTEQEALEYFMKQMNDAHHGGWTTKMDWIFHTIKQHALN
Phosphatidylinositol 4,5-bisphosphate 3-kinase catalytic subunit alpha isoform (Homo sapiens), P42336 [H1047L], sequence (P42336 whole entry H1047L, canonical isoform): as the sequence (P42336 whole entry E545A, canonical isoform) above, with A545E, H1047L counted along it
Epidermal growth factor receptor (Homo sapiens), P00533 [UNDEFINED MUTATION], sequence (P00533 whole entry, looked up, stated change not applied): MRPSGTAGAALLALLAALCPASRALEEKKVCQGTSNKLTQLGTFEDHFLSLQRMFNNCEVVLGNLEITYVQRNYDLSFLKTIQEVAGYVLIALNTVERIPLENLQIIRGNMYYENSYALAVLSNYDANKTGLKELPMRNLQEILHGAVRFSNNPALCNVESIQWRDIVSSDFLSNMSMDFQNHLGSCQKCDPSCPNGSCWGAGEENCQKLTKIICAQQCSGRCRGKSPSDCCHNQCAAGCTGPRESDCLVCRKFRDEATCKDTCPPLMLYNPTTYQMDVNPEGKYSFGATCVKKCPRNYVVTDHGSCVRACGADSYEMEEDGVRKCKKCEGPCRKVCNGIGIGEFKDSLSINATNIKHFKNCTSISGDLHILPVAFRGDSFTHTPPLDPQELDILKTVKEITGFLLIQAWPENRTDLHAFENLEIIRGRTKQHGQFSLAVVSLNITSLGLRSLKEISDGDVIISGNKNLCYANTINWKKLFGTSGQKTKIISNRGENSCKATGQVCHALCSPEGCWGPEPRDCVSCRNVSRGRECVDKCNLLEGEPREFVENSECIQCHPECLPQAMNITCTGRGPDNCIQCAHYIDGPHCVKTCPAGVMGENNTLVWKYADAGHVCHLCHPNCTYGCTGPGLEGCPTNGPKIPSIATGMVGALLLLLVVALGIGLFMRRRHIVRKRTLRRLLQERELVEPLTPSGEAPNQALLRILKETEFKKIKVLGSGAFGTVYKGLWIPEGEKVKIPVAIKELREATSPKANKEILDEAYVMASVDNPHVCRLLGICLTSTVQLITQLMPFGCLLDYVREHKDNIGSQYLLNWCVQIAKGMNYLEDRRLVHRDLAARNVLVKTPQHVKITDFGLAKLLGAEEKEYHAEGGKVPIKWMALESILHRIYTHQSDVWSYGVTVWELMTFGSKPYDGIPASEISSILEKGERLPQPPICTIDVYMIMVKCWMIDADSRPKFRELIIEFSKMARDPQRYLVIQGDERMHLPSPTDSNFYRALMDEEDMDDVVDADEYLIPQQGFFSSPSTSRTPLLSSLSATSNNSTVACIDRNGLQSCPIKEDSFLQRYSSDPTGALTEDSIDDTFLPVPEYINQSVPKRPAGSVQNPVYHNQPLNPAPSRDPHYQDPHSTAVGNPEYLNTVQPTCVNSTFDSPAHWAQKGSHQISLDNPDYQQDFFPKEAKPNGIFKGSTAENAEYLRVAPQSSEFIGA
Serine/threonine-protein kinase VRK2 (Homo sapiens), sequence (Q86Y07 whole entry): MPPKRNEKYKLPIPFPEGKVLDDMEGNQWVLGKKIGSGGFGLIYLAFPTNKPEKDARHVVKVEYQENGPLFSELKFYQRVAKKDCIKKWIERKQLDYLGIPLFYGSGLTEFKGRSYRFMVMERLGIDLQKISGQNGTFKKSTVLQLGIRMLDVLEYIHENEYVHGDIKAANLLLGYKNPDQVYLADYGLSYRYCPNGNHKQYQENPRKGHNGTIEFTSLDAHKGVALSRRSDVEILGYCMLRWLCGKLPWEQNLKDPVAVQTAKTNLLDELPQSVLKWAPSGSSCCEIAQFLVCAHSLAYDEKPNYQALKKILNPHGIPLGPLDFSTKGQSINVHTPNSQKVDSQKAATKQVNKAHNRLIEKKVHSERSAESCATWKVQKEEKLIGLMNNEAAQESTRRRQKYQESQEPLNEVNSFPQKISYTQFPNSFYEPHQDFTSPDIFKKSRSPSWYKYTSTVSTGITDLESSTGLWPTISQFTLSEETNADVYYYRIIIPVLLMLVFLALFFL

Consider `COc1cc2ncnc(N[C@H](C)c3cccc4ccccc34)c2cc1OC`, for which the Activity in test [1] came out at 100%; in [2], 87%; in test [3], 93%; in test [4], 72%; in test [5], 86%; in test [6], 87%. The Activity in test [7] came out at 93%; in test [8], 73%.

With `CNCc1ccccc1-c1csc([C@@H](C)Nc2nc(C)nc3cc(OC)c(OC)cc23)c1` [BAY-293], the outcome in the test on Calu-1 was inactive.
